How the values were obtained:
Type in all cases: functional, cell-based
[1] = Antiproliferative activity against human SKOV3 cells after 72 hrs by MTT assay; conditions: SK-OV-3, 72 h
How it was run: (§1)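 MTT viability after 72 h continuous exposure. Cells seeded 24 h beforehand at 2,000/well (adherent) or 10,000/well (suspension), then given 0, 0.01, 0.1, 0.5, 1.0 or 10.0 μM compound diluted from 10 mM DMSO stock into RPMI or DMEM with 10% FBS, 37°C, 5% CO2. IC50 taken as concentration killing 50% of cells versus untreated culture.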

[2] = Antiproliferative activity against human HL60 cells after 72 hrs by MTT assay; conditions: HL-60, 72 h; how it was run: as §1
[3] = Antiproliferative activity against human HL60/ADR cells after 72 hrs by MTT assay; how it was run: as §1

Compound	IC50 [1] [nM]	IC50 [2] [nM]	IC50 [3] [nM]
CN1C(=O)/C(=C/N2N=C(c3ccccc3)CC2c2ccccc2O)SC1=S (stereo not drawn)	341	2880	–
COc1cccc2c1C(=O)c1c(O)c3c(c(O)c1C2=O)C[C@@](O)(C(=O)CO)C[C@@H]3O[C@H]1C[C@H](N)[C@H](O)[C@H](C)O1 [DOXORUBICIN]	73	51	8800
O=C1/C(=C/N2N=C(c3ccccc3)CC2c2ccccc2O)SC(=S)N1c1cccnc1 (stereo not drawn)	> 10000	720	–
O=C1/C(=C/N2N=C(c3ccccc3)CC2c2ccccc2O)SC(=S)N1c1cccc(C(F)(F)F)c1 (stereo not drawn)	> 10000	> 10000	–
CC(=O)Oc1ccc(N2C(=O)/C(=C/N3N=C(c4ccccc4)CC3c3ccccc3O)SC2=S)cc1 (stereo not drawn)	244	9400	–
CC(=O)Oc1ccc(N2C(=O)/C(=C/N3N=C(c4ccc(Cl)cc4)CC3c3ccc(Cl)cc3)SC2=S)cc1 (stereo not drawn)	> 10000	> 10000	–
CC(=O)Oc1cccc(N2C(=O)/C(=C/N3N=C(c4ccc5ccccc5c4)CC3c3ccc(Cl)cc3)SC2=S)c1 (stereo not drawn)	2390	1020	–
O=C1NC(=S)S/C1=C\N1N=C(c2ccc3ccccc3c2)CC1c1ccc(Cl)cc1 (stereo not drawn)	163	400	–
CN(C)c1ccc(C2CC(c3ccccc3)=NN2/C=C2\SC(=S)NC2=O)cc1 (stereo not drawn)	> 10000	> 10000	–
CN1C(=O)/C(=C/N2N=C(c3ccc4ccccc4c3)CC2c2ccccc2O)SC1=S (stereo not drawn)	> 10000	> 10000	–
O=C1NC(=S)S/C1=C\N1N=C(c2ccc(Cl)cc2)CC1c1ccc(Cl)cc1 (stereo not drawn)	9140	> 10000	–
